Most compounds without a hit are left out; they make up all but 1.9% or so of the library.
RAD52 inh: RAD52 DNA annealing inhibitors, primary screen, biochemical, FRET, single point, set 2 | DNA repair protein RAD52 homolog (Homo sapiens), P43351 | recombinant RAD52 DNA annealing, FRET fluorescence | inhibition, % at 18.7 µM | 360,000 tested, 0.46% active | AID 651710, 2012;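 active = every replicate showing at least 50% inhibition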
PglD DTNB: C. jejuni PglD acetyltransferase inhibitors, primary screen, biochemical, DTNB colorimetric, single point | UDP-N-acetylbacillosamine N-acetyltransferase PglD (Campylobacter jejuni) | purified PglD enzyme, DTNB colorimetric CoA detection | inhibition, % at 12.5 µM | 360,000 tested, 0.098% active; in the data active = inhibition above about 16%, passing the limit was not always enough
RAD54 branch: inhibitors of human RAD54 branch migration, primary screen, biochemical, fluorescence, single point | DNA repair and recombination protein RAD54-like (Homo sapiens), Q92698 | RAD54 Holliday junction branch migration, FAM/BHQ fluorescence | inhibition, % at 10.4 µM | 360,000 tested, 0.14% active | AID 602329, 2012;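 active = mean normalized replicate activity at least 40 and at least half of replicates scoring 40 or more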;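 note: 0% = median of neutral control wells and 100% = median of positive control wells; inhibitors cause a drop in the FAM fluorescence signal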
Target sequence (Q92698 whole entry, looked up): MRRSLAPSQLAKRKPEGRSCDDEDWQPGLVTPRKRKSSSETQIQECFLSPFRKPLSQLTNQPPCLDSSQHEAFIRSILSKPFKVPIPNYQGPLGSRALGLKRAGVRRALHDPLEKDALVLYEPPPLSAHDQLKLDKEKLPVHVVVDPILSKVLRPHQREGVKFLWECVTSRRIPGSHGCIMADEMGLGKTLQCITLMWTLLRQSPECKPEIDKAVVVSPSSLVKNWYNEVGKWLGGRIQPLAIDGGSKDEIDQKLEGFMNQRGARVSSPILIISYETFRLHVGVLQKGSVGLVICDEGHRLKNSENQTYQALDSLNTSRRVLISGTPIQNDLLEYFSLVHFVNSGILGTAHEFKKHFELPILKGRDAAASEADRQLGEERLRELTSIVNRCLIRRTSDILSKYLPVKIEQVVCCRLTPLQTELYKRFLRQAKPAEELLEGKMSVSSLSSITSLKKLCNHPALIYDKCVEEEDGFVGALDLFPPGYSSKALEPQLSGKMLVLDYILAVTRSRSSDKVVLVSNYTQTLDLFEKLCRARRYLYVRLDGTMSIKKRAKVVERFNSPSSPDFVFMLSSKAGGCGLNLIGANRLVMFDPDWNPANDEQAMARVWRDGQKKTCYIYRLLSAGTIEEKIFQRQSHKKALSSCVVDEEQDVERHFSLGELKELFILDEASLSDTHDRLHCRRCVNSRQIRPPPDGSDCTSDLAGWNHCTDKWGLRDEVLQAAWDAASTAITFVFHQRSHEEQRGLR
Ecoli rRNA inh: reduced GFP signal of wild-type E. coli, primary screen, bacterial rRNA inhibitor project, GFP/RFP fluorescence, OD600, single point | E. coli WT GFP vs humanized-ribosome RFP mutants, 24 h; hits give low values; DMSO median 0, no signal -100 | GFP signal change (wild-type ribosome), % (test concentration not listed) | 350,000 tested, 1.6% active;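 active = significant combined selectivity score with lowered wild-type GFP, culture density cut under 30%, mutant RFP and density less affected; inactive = any of these conditions unmet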
Cneo AK release: Cryptococcus neoformans cell lysis inducers, primary screen, AK release luminescence, single concentration | C. neoformans lysis, adenylate kinase release luminescence, 4 h; normalised: neutral wells 0, clomiphene wells 100 | lysis activity, % at 15 µM | 360,000 tested, 0.2% active | AID 651654, 2012;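 active = mean lysis activity across replicates of at least 80%, whatever share of replicates individually reach that level; inactive = mean lysis activity below 80%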
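Schedule: static 4 h at 37 °C with compound, 1 h detection; system: C. neoformans cells; benchmarks: Clomiphene as positive control; buffer or medium: fresh YPD medium; measure: luminescence rise reflecting yeast cell lysis; measured by: luminescent adenylate kinase detection reagent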
* hit, by the source's call; · = no result shown; ! = a repeat was not active.

SMILES	RAD52 inh	PglD DTNB	RAD54 branch	Ecoli rRNA inh	Cneo AK release
CC(NCc1ccc(S(N)(=O)=O)cc1)C(=O)Nc1cc([N+](=O)[O-])ccc1Cl (configuration not stated)	-10.2	0.1	2.5	-20.8*	0.8
CO[C@@H]1CN(C)C(=O)c2cc(NC(=O)c3cc(C)on3)ccc2OC[C@@H](C)N(C(=O)C2CCC2)C[C@H]1C	-1.2	-0.6	16.4	0.7	1.0
Cc1cc2ccccn2c1C(=S)NC(=O)c1ccccc1	-3.3	0.2	-4.5	·	10.6
C[C@H](CO)N1C[C@H](C)[C@@H](CN(C)C(=O)Nc2ccc(C(F)(F)F)cc2)Oc2ccc(NC(=O)Nc3cccc4ccccc34)cc2CC1=O	10.0	-1.1	-3.1	-1.6	-1.0
O=S(=O)(c1ccccc1)N1C[C@@H]2N[C@H](C1)C2c1ccc(-c2ccc(F)cc2)cc1 (some centres not stated)	65.9*!	·	·	-1.2	·
COc1ccc(C(=O)c2nccc3cc(OC)c(OC)cc23)cc1OC	·	0.9	32.9	·	-1.2
CCC(=O)N1[C@@H]2Cn3c(cccc3=O)[C@H]1[C@@H](C(=O)NCc1ccccc1)[C@@H]2CO	4.8	-0.2	4.6	2.4	99.4*
COc1cccc2oc3ccc(C#CC4(N)CCCCC4)cc3c(=O)c12	-1.9	10.6	50.7*	-12.3	47.8
C[C@H](CO)N1C[C@H](C)[C@@H](CN(C)Cc2ccc3c(c2)OCO3)OCc2ccccc2-c2c(n(C)c3ccccc23)C1=O	·	·	·	-37.0	·
Cc1ccc(S(=O)(=O)N(C)C)cc1NC(=O)Nc1ccccc1F	-8.8	5.5	-2.9	6.5	-1.9
COc1ccccc1OCc1ccc(C(=O)Nc2cc(OC)c(OC)c(OC)c2)o1	-7.0	0.0	3.2	-22.0*	-0.3
C[C@@H]1CN([C@H](C)CO)C(=O)CCCn2cc(nn2)CO[C@@H]1CN(C)S(=O)(=O)c1ccccc1F	-2.8	2.0	-10.9	0.1	8.6
COc1ccccc1C#Cc1ccc([C@@H]2[C@H]3CN(C(=O)C4CC4)CCCCN3[C@H]2CO)cc1	24.8	2.0	-4.6	·	-2.8
C[C@H](CO)N1C[C@H](C)[C@H](CN(C)Cc2ccc(C(=O)O)cc2)Oc2ccc(NC(=O)Nc3ccc(F)cc3)cc2C1=O	10.6	6.2	0.9	2.1	0.7
CCN(c1ccc(OCC(=O)OCC(=O)c2c(N)n(C)c(=O)n(C)c2=O)cc1)S(=O)(=O)c1ccccc1	-9.1	0.1	0.2	-15.0*	1.1
O=C(CSc1ncnc2ccccc12)NCc1ccc2c(c1)OCO2	-10.2	·	·	-4.4	·
CCNC(=O)[C@@H]1[C@@H](CO)[C@@H]2Cn3c(cccc3=O)[C@H]1N2C(=O)Nc1cc(F)ccc1F	-8.7	·	·	0.9	·
CN(C)C=Nc1ncc2c3ccccc3n(CCN(C)C)c2c1C#N	·	-6.8	88.1*	·	3.0
CN(C)CCCC1Sc2ccccc2Sc2ccccc21 (configuration not stated)	46.7	·	·	-45.5*	·
CNC[C@@H]1Oc2cc(Br)ccc2S(=O)(=O)N([C@H](C)CO)C[C@H]1C	1.8	-0.6	-11.5	16.5	99.6*!
COc1ccccc1C#Cc1ccc([C@@H]2[C@H]3CN(CCC(F)(F)F)CCCCN3[C@H]2CO)cc1	21.0	4.7	9.0	-58.6	81.5*
C[C@@H]1CN([C@@H](C)CO)C(=O)c2cc(C#CCC3CCCC3)cnc2O[C@@H]1CN(C)S(=O)(=O)c1cccs1	-6.2	1.2	-1.5	1.6	-3.7
O=C1c2ccccc2NC(c2cccc([N+](=O)[O-])c2)N1CCc1ccccc1 (configuration not stated)	-5.3	-5.0	1.0	-20.5*	-2.6
COc1ccc(CCNC(=S)NCCc2c[nH]c3ccccc23)cc1	-6.5	·	·	-33.2*	·
CN(C)c1ccc(CNC(=O)C2(C)Cc3c(-c4ccc(N(C)C)cc4)ccnc3O2)cc1 (configuration not stated)	-20.7	6.0	3.1	-11.3	2.0
SMILES	RAD52 inh	PglD DTNB	RAD54 branch	Ecoli rRNA inh	Cneo AK release
COc1ccc2c3c([nH]c2c1)[C@H](CO)NCC31CN(C(=O)Nc2ccc3c(c2)OCO3)C1	3.3	·	·	1.6	·
O=C(Nc1ccc2c(c1)OCO2)c1ccc([N+](=O)[O-])cc1[N+](=O)[O-]	2.2	6.9	1.1	-18.8*	3.0
Cc1ccc(-c2c[n+](CC(=O)Nc3ccccc3C)c3n2CCC3)cc1	3.7	·	·	·	·
CN(c1ccccc1)S(=O)(=O)c1ccc(NC(=O)c2ccc(F)cc2)cc1	1.2	·	·	-27.8*	·
O=C(CSCc1ccccc1)NCc1ccc2c(c1)OCO2	·	-3.4	-0.3	·	-0.9
Cc1ccc(Cl)cc1N1CCN(S(=O)(=O)c2ccc3[nH]c(=O)c(=O)[nH]c3c2)CC1	-5.6	-2.1	-11.4	-29.3*	-1.7
COCCN(Cc1cc2cc3c(cc2nc1Cl)OCO3)C(=O)Nc1ccc(F)cc1	-16.3	-3.8	12.4	-26.6*	0.0
CCOC(=O)c1ccc2c(c1)nc(SCC(=O)N1CCOCC1)n2CC	-16.8	·	·	-39.0*	·
Cc1sc2ncnc(Sc3ccccc3C(=O)Nc3ccc(C#N)cc3)c2c1C	-8.2	·	·	-22.8*	·
C[C@H](CO)N1C[C@H](C)[C@@H](CN(C)Cc2ccc(C(=O)Nc3ccccc3N)cc2)Oc2ccc(NC(=O)Cc3ccccc3)cc2CC1=O	36.1	·	·	-3.6	·
COc1cc(-c2csc(C)n2)ccc1O	·	4.7	-6.1	·	-0.4
O=C1NC[C@H](CCCCN2C[C@H](Cc3ccccc3)N(CCc3ccc(O)cc3)C(=O)C2=O)N(CCc2ccccc2)C1=O	-6.2	·	·	-18.5*	·
COn1c(SC(C)C)nc2ccccc2c1=O	·	-1.4	6.2	·	13.7
Cc1cc(NC(=O)COC(=O)c2cc([N+](=O)[O-])ccc2N2CCOCC2)ccc1Br	-9.1	-3.7	0.5	-17.6*	-8.5
N=c1c2c(n(Cc3ccc(F)cc3)c3c1CCC3)CCCC2	2.0	·	·	-31.0*	·
NNc1nc2c(-c3ccc(F)cc3)nnn2c2ccccc12	-129.3	-1.8	-3.8	-16.6*	0.4
C[C@H](CO)N1C[C@H](C)[C@H](CN(C)Cc2ccncc2)OCCCC[C@H](C)Oc2ccc(NC(=O)c3ccncc3)cc2C1=O	-5.6	1.5	8.8	-3.8	0.9
S=c1[nH]cnc2scc(-c3ccccc3)c12	-22.6	13.2	4.0	-29.2*	0.3
Cc1nn(Cc2ccccc2Cl)c(C)c1C(=O)N1CCN(c2ccccc2)CC1	-4.1	-1.7	1.6	-26.6*	2.1
CCC(CC)=NNc1ccc([N+](=O)[O-])cc1[N+](=O)[O-]	3.1	·	·	24.4	·
